Mdm2 MdmX PPI: human Mdm2/MdmX binding inhibition; SaOS-2 split-luciferase Mdm2/MdmX complementation, luminescence; hit rate 3% among 330,000; AID 485346; inhibition, % at 8 µM; O15151+Q00987;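 active = inhibition of at least 50% at 8 µM in the primary screen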
Target sequence (O15151 whole entry, looked up): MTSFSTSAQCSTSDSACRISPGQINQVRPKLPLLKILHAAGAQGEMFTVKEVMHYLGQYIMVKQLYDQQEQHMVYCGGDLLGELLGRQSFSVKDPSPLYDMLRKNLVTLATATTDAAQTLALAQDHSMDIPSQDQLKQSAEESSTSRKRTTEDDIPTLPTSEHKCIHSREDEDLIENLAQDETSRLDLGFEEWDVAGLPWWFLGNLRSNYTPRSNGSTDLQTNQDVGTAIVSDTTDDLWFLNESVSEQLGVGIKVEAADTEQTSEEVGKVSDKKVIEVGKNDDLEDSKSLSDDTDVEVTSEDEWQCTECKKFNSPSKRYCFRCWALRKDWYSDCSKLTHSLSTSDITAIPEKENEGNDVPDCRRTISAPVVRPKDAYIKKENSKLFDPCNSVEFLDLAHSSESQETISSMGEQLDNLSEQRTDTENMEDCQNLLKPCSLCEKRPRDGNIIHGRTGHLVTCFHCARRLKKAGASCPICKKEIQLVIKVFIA
Target sequence (Q00987 whole entry, looked up): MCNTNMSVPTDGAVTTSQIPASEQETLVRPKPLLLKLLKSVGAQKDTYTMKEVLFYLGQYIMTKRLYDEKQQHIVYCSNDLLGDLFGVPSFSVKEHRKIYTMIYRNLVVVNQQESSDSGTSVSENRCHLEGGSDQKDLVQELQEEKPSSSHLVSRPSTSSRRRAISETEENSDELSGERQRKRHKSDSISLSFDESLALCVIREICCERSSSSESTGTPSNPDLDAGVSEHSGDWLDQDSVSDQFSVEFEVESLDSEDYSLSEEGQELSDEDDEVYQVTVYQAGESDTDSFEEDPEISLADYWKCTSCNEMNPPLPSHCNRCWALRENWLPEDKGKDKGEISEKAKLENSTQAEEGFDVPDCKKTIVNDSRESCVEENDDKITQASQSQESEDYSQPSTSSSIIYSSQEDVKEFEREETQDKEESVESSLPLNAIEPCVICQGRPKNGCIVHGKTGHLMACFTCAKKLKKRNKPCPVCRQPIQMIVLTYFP
T cruzi repl: blocks replication of Trypanosoma cruzi; T. cruzi beta-gal in NIH3T3, luminescence, 90 h; inhibition, % (no concentration beside the values); hit rate 1.4% among 300,000;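 active = mean inhibition across valid replicates above about 55%, limit read from the data; inconclusive = mean below that limit but half or more replicates reach it; inactive = mean below it, under half of replicates reach it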;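 also: signal also drops with host cell toxicity which is not excluded here; 0% = plate median of DMSO wells and 100% = zero luminescence signal; higher percent means less beta-gal luminescence so fewer parasites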
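System – NIH/3T3 host cells with β-galactosidase reporter T. cruzi · Doses – single 50 nL compound addition per well in DMSO · Reagent – 5000 T. cruzi trypomastigotes/well · Medium – Low-serum DMEM with 2% FBS · Timing – ≥90 h infection period, 3 h prior cell attachment · Evaluation – parasite load inhibition, % · Technique – GalScreen luminescence, 60 min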
SKKanGAS inh: inhibitors of SKKanGAS S. pyogenes growth in kanamycin (SK-promoter or general growth effect); inhibition, % at 7.5 µM; BacTiter-Glo, 6 h; hit rate 1.3% among 300,000;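 active = mean replicate score, as percent of positive control median, at least 50; inconclusive = mean below 50 but one replicate at or above 50; inactive = mean and every replicate below 50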;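 also: strain carries kanamycin resistance gene driven by streptokinase promoter and grows in 40 µg/ml kanamycin; loss of luminescence reflects streptokinase promoter inhibition or plain growth inhibition; 0% = median of DMSO wells and 100% = positive control at its reference dose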
CSC inhib: blocks cancer stem cells. cancer stem cell-like cells viability, luminescence. inhibition, % at 7.5 µM. hit rate 1.1% among 300,000. AID 2717; in the data active = inhibition above about 75%; inconclusive = no clear call, values can overlap the other calls; tested in HMLE shEcad cells
aSyn 5UTR inh: 5' untranslated region of α-synuclein, MLPCN primary screen. AID 1813. alpha-synuclein 5'UTR reporter, inhibitor activity. inhibition, % (tested at 7.5 µM). hit rate 0.82% among 300,000; in the data active = inhibition above about 60%; inconclusive = no clear call, values can overlap the other calls;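 also: H4 neuroglioblastoma cells stably carrying SNCA 5'UTR luciferase fusion; 0% = DMSO wells and 100% = positive control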
Mdm2 MdmX conf: confirmation of human Mdm2/MdmX interaction inhibitors; shares compounds with Mdm2 MdmX PPI; Mdm2-MdmX binding, luminescent assay; inhibition, % at 8 µM; hit rate 55% among 10,000; in the data active = inhibition above about 40%
FLuc counter: full-length luciferase inhibition in Mdm2/MdmX counter-screen; hit rate 77% among 6,200; SaOS-2 full-length luciferase counterscreen, luminescence; inhibition, % at 8 µM; AID 504607; shares compounds with Mdm2 MdmX PPI;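 active = mean inhibition at 8 µM reaching about 37%, which flags the compound as non-specific, limit read from the data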;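 also: p53-null SaOS-2 cells with luciferase driven by a doxycycline-inducible promoter; compound on cells about two nights before reading with doxycycline added after day one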
* marks the source's active call; other numbers are inactive results; ? = inconclusive; nt = no result given; ! = not confirmed by another sample. This is a sample that favours compounds with a hit; in the whole collection about 5.4% have one here.

SMILES	Mdm2 MdmX PPI	T cruzi repl	SKKanGAS inh	CSC inhib	aSyn 5UTR inh	Mdm2 MdmX conf	others
Cc1ccc(P(=Nc2ccccc2)(N2CCOCC2)N2CCOCC2)o1	-8.8	0.2	-1.2	1.5	-16.6	nt
O=C(OC1C2CCC1C1CN(CCc3ccccc3)CC12)c1ccccc1 (stereo not given)	12.8	44.3	-0.2	0.4	-6.7	nt
Cc1cc(C)cc(NC(=O)CCc2nc3sc4c(c3c(=O)[nH]2)CCCC4)c1	82.1*	-4.5	15.9	89.0*	16.7	94.4*	FLuc counter=95.8*
Cc1ccc(NC(=O)CN(C)C(=O)c2cc(S(=O)(=O)N(C)C)ccc2N2CCCC2)cc1	35.0	-2.5	-7.1	0.1	16.7	nt
CC1=NN(c2ccccc2)C(=O)/C1=C/C=C/C=C/N(C)C	13.8	9.0	-0.9	-0.5	14.5	nt
CN(c1ccccc1)S(=O)(=O)c1ccc(C(=O)NCc2ccccn2)cc1	3.2	-7.7	2.8	-8.5	33.4	nt
C[C@@H]1CN([C@H](C)CO)C(=O)c2cc(NS(=O)(=O)c3ccc(F)cc3)ccc2O[C@@H]1CN(C)Cc1ccc(Cl)c(Cl)c1	77.6*	nt	nt	nt	nt	56.6*	FLuc counter=49.6*
Nc1ncc(Br)cc1S(=O)(=O)Nc1cc(C(F)(F)F)cc(C(F)(F)F)c1	79.0*	-36.2	64.4*	-5.7	-27.5	37.5	FLuc counter=55.8*
CCN1C(=O)[C@H]2[C@@H](c3ccc(-c4cccc(Cl)c4)c(OC)c3)N3CCCC[C@@]3(C(=O)OC)[C@H]2C1=O	59.4*	nt	nt	nt	nt	27.8
CC(C)(C)NC(=O)Nc1nnc(SCC(=O)NC2CCCCC2)s1	-2.3	-3.7	0.5	14.8	-16.8	nt
CC1CN(CC(=O)Nc2ccc(S(N)(=O)=O)cc2)CC(C)O1 (stereo not given)	-26.7	-14.5	-0.1	-0.2	5.6	nt
Nc1nc2ccccc2n1/N=C/c1cccnc1	22.3	7.9	-2.2	nt	-38.4	nt
COc1cccc(C(=O)/C=C/Nc2ccc(S(=O)(=O)Nc3cccc(C(C)=O)c3)cc2)c1	1.4	4.5	27.9	4.6	11.0	nt
COc1ccc(NC(=S)N2CCN(C(c3ccccc3)c3ccccc3)CC2)c(OC)c1	3.9	4.7	7.4	-6.6	-16.8	nt
CCc1ccc(Nc2n[n+](-c3ccccc3)c(-c3cc(OC)c(OC)cc3Br)s2)cc1	11.5	17.9	2.7	0.5	-1.3	nt
CCc1nc2c(c(=O)c3ccccc3n2C)c(=O)n1CCc1ccc(OC)cc1	87.9*	17.3	6.0	-12.6	74.0*	65.8*	FLuc counter=122.6*
CCNC(=S)N(CCc1c(C)[nH]c2ccc(C)cc12)Cc1cccs1	29.9	39.8	0.6	20.6	-38.9	nt
CCSc1ncc(/C=N/Nc2ccccc2)n1C	0.1	39.6	9.7	-2.7	-109.0	nt
O=C(C[C@H]1C[C@H](C(=O)N2CCCCC2)[C@@]2(CCc3ccccc3)c3[nH]c4ccc(Cl)cc4c3CCN2C1=O)NCCN1CCOCC1	83.1*	nt	nt	nt	nt	42.1*	FLuc counter=42.1*
Cc1ccc(C(=O)Nc2nc(-c3ccccn3)cs2)s1	57.8*	nt	nt	43.5	nt	75.5*	FLuc counter=34.6
COC(=O)c1cc(NC(=O)Nc2cccc(Cl)c2)ccc1Cl	87.6*	42.1	22.0	36.5	-52.6	42.8*	FLuc counter=95.8*
COC(=O)c1c(C)[nH]c(C(=O)CSc2ncnc3sc(-c4ccccc4)cc23)c1C	66.8*	-12.8	9.7	0.3	1.5	13.4
CCOC(=O)c1c(CSCc2ccccc2)oc2ccc(O)c(CN(C)C)c12	54.2*	38.8	12.2	65.2	-25.2	46.9*	FLuc counter=64.8*
Cc1cc(C)c(S(=O)(=O)Nc2ccc3c4c(cccc24)CC3)c(C)c1	75.0*	7.2	41.8	92.5*	106.0*	63.1*	FLuc counter=107.0*
N=c1n(CC(=O)c2ccc(Br)cc2)c2ccccc2n1Cc1ccccc1	96.7*	nt	nt	33.2	nt	75.5*	FLuc counter=55.4*
SMILES	Mdm2 MdmX PPI	T cruzi repl	SKKanGAS inh	CSC inhib	aSyn 5UTR inh	Mdm2 MdmX conf	others
CC(C)(C)[C@H]1C=C(C(=O)NCc2nc3ccccc3[nH]2)O[C@@H](OCc2ccc(CO)cc2)C1	52.7*	3.8	-2.2	-9.5	4.5	53.5*	FLuc counter=92.8*
CCC(/C=C1\Sc2ccc(OC)cc2N1CC)=C\c1sc2ccc(OC)cc2[n+]1CCCS(=O)(=O)[O-]	53.9*	25.1	22.0	15.3	27.1	24.9
Cc1onc(-c2ccccc2)c1C(=O)Nc1nnc(CC(C)(C)C)s1	12.0	14.0	2.0	-29.6	20.7	nt
Nc1c(C(=O)NC2CCCC2)c2nc3ccccc3nc2n1/N=C/c1ccco1	72.8*	3.8	6.9	-1.6	-3.6	9.2
Cc1ccc(NS(=O)(=O)c2c(C)nc3sccn3c2=O)cc1C	10.7	19.7	-2.4	-3.5	-4.3	nt
O=C(c1ccco1)N1CCN(C(c2coc3ccc(Cl)cc3c2=O)c2nnnn2C2CCCC2)CC1 (stereo not given)	50.5*	-7.5	3.3	16.4	12.2	3.0
CC(C)C[C@H](NC(=O)c1nc[nH]c1C(=O)NC(c1ccccc1)c1ccccc1)C(=O)OC(C)(C)C	89.3*	53.4	59.9*	97.0*	29.4	2.1
Cc1ccc(Cn2c(C(CO)Nc3nc(-c4ccc(F)cc4)cs3)nc3ccccc32)cc1 (stereo not given)	60.3*	34.3	80.4*	54.3	-27.3	29.1
CCCOc1ccc(CNC(=O)C2CCN(C(=O)N3CCOc4ccccc43)CC2)cc1	50.6*	5.1	5.9	-0.2	31.9	-0.3
Cn1ncc2c(Nc3ccc(O)cc3)nc(Cl)nc21	18.3	-2.5	-1.3	-4.8	42.4	nt
CCOC(=O)c1ccccc1NC(=O)COC(=O)Cc1ccccc1F	30.9	nt	nt	nt	nt	nt
COc1ccc(C2c3[nH]c4ccccc4c3C[C@H]3C(=O)N(C4CCN(Cc5ccccc5)CC4)CC(=O)N23)cc1OC (stereo not given in full)	26.9	25.2	1.9	-9.3	5.7	nt
O=C(NCc1cccnc1)Nc1ccccc1C(F)(F)F	17.1	-2.9	-3.0	-5.2	-12.2	nt
O=C(NCc1csc2ccccc12)Nc1cc(Cl)cc(Cl)c1	69.1*	44.2	23.8	18.8	-24.7	16.9
CC(=O)Oc1ccc2oc(=O)c3c(c2c1)CCCN3C(=O)CN1CCOCC1	-0.6	-2.1	-6.0	-4.8	-15.3	nt
CCC(C)NC(=O)CSc1nnc(-c2ccc(Cl)cc2)n1N (stereo not given)	-12.9	-7.8	2.3	-18.0	-7.0	nt
O=C(COc1ccccc1Cc1ccccc1)Nc1cccnc1	-29.3	nt	nt	-5.8	nt	nt
O=C(NNC(=O)c1cccc(S(=O)(=O)N2CCCCC2)c1)c1ccccc1	15.7	nt	nt	-10.7	nt	nt
CC1(NC(=O)Nc2cccc3ccccc23)CCS(=O)(=O)C1 (stereo not given)	16.0	1.5	1.6	-12.2	-6.7	nt
Cc1cc(-c2ccc3c(c2)COc2c4ccccc4nn2-3)on1	-93.0	-11.0	-4.8	nt	25.7	nt
CCOc1ccc(CCNC(=O)COC(=O)c2sccc2C)cc1OCC	10.1	12.1	-5.0	-12.3	26.8	nt
CCOC(=O)c1sc(NC(=O)CSc2ccccn2)c(C#N)c1C	74.2*	-8.7	-3.5	-3.7	46.2	22.9
COc1ccc(/C=C2\CC/C(=C\c3ccc(OC)c(OC)c3)C2=O)cc1OC	20.1	4.4	5.6	-18.5	-73.9	nt
